Reference: ChEMBL document CHEMBL4043246, “Discovery of novel [1,2,4]triazolo[4,3-a]quinoxaline aminophenyl derivatives as BET inhibitors for cancer treatment” (Bioorg Med Chem Lett, 2017)

Experiments:
[1] = biological target: Bromodomain-containing protein 4 (Homo sapiens, UniProt O60885); experiment: Inhibition of BRD4 BD1-BD2 (unknown origin) using tetraacetylated histone peptide as substrate after 2 hrs by alphascreen assay
[2] = Antiproliferative activity against human TY82 cells; type: functional, cell-based
[3] = test system: THP-1; experiment: Antiproliferative activity against human THP1 cells; type: functional, cell-based
[4] = Stability in human liver microsomes assessed as parent compound remaining after 30 mins; type: ADME, microsome; conditions: read-out: Stability
Summary of the method: (§1)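 Incubated in vitro with mouse, rat or human liver microsomes for 30 minutes. Result expressed as percent of parent compound remaining.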

[5] = test system: Rattus norvegicus; experiment: AUCinfinity in rat at 5 mg/kg, po; type: ADME, organism-based; set-up: dose 5 mg/kg, time infinity, route oral; conditions: in vivo
Summary of the method: (§2)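 Rat pharmacokinetics with single dosing, either intravenous at 2 mg/kg or oral at 5 or 20 mg/kg. AUC is reported both to the last time point (AUCt) and extrapolated to infinity, in ug.hr/mL.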

[6] = AUCt in rat at 2 mg/kg, iv; type: ADME, organism-based; conditions: in vivo; summary of the method: as §2
[7] = Stability in mouse liver microsomes assessed as parent compound remaining after 30 mins; type: ADME, microsome; conditions: read-out: Stability; summary of the method: as §1
[8] = Clearance in rat at 2 mg/kg, iv; type: ADME, organism-based; conditions: in vivo
[9] = test system: Rattus norvegicus; experiment: Tmax in rat at 5 mg/kg, po; type: ADME, organism-based; conditions: in vivo
Summary of the method: (§3)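 Rat pharmacokinetics after a single intravenous dose of 2 mg/kg or oral doses of 5 mg/kg and 20 mg/kg. Reported parameters are Tmax, Cmax, T1/2, AUCt, AUC∞, CL, Vss and F(%). CL, Vss and F come from the intravenous/oral 2 and 5 mg/kg arms.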

[10] = Stability in rat liver microsomes assessed as parent compound remaining after 30 mins; type: ADME, microsome; conditions: read-out: Stability; summary of the method: as §1
[11] = Volume of distribution at steady state in rat at 2 mg/kg, iv; type: ADME, organism-based; conditions: in vivo, read-out: Vdss; summary of the method: as §3
[12] = AUCt in rat at 5 mg/kg, po; type: ADME, organism-based; conditions: in vivo; summary of the method: as §2
[13] = Oral bioavailability in rat at 5 mg/kg; type: ADME, organism-based; conditions: in vivo; summary of the method: as §3
[14] = test system: Rattus norvegicus; experiment: Half life in rat at 5 mg/kg, po; type: ADME, organism-based; conditions: in vivo
Summary of the method: (§4)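 Rat pharmacokinetics with single intravenous (2 mg/kg) or oral (5 or 20 mg/kg) dosing. Terminal half-life is reported in hours.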

[15] = Half life in rat at 2 mg/kg, iv; type: ADME, organism-based; conditions: in vivo; summary of the method: as §4
[16] = test system: Rattus norvegicus; experiment: Cmax in rat at 5 mg/kg, po; type: ADME, organism-based; set-up: dose 5 mg/kg, route oral; conditions: in vivo
Summary of the method: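 Peak plasma level after single oral dosing in rat at 5 or 20 mg/kg. Cmax is given in mg/mL as printed, with Tmax in hours.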

[17] = AUCinfinity in rat at 2 mg/kg, iv; type: ADME, organism-based; set-up: dose 2 mg/kg, time infinity, route intravenous; conditions: in vivo; summary of the method: as §2

CC(=O)NCc1cccc(Nc2nc3ccccc3n3c(C)nnc23)c1
IC50 [1]: 530 nM
IC50 [2]: > 10000 nM

CCOC(=O)NCc1cccc(Nc2nc3ccccc3n3c(C)nnc23)c1
IC50 [1]: 160 nM
IC50 [3]: > 10000 nM
IC50 [2]: > 10000 nM

CC(C)(C)OC(=O)NCc1cccc(Nc2nc3ccccc3n3c(-c4ccccc4)nnc23)c1
IC50 [1]: > 10000 nM

Cc1nnc2c(Nc3cccc(CNC(=O)OC(C)(C)C)c3)nc3ccccc3n12
remaining at 0.5 h [4]: 27%
AUC [5]: 2390 ng·h/mL
AUC(0-t) [6]: 4020 ng·h/mL
remaining at 0.5 h [7]: 0.12%
clearance [8]: 8.33 mL/min/kg
Tmax [9]: 3.42 h
IC50 [1]: 17 to 68 nM
remaining at 0.5 h [10]: 0.19%
Vd [11]: 0.46 L/kg
AUC(0-t) [12]: 2110 ng·h/mL
IC50 [3]: 3400 nM
bioavailability [13]: 20.9%
t1/2 [14]: 3.69 h
IC50 [2]: 2500 to 7100 nM
half-life [15]: 0.72 h
Cmax [16]: 340 ng/mL
AUC(0-inf) [17]: 4020 ng·h/mL

Cc1nnc2c(Nc3cccc(CNC(=O)OC(C)(C)C)c3)nccn12
IC50 [1]: 1500 nM
IC50 [2]: > 10000 nM

Cc1nnc2c(Nc3cccc(CNC(=O)C(C)(C)C)c3)nc3ccccc3n12
IC50 [1]: 97 nM
IC50 [2]: > 10000 nM

Cc1nnc2c(Nc3cccc(CN)c3)nc3ccccc3n12
IC50 [1]: 350 nM
IC50 [2]: > 10000 nM

CCNC(=O)C[C@@H]1N=C(c2ccc(Cl)cc2)c2cc(OC)ccc2-n2c(C)nnc21 [MOLIBRESIB]
IC50 [3]: 290 nM
IC50 [2]: 390 nM

CCC(=O)NCc1cccc(Nc2nc3ccccc3n3c(C)nnc23)c1
IC50 [1]: 200 nM
IC50 [2]: 7600 nM

CCc1nnc2c(Nc3cccc(CNC(=O)OC(C)(C)C)c3)nc3ccccc3n12
IC50 [1]: > 10000 nM

Cc1sc2c(c1C)C(c1ccc(Cl)cc1)=N[C@@H](CC(=O)Nc1ccc(O)cc1)c1nnc(C)n1-2 [BIRABRESIB]
IC50 [3]: 33 nM
IC50 [2]: 67 nM

Cc1nnc2c(Nc3cccc(CNC(=O)c4ccccc4)c3)nc3ccccc3n12
IC50 [1]: 640 nM
IC50 [2]: 8600 nM

Cc1nnc2c(Nc3ccc(CNC(=O)OC(C)(C)C)cc3)nc3ccccc3n12
IC50 [1]: 2700 nM
IC50 [2]: > 10000 nM

CC(C)(C)OC(=O)NCc1cccc(Nc2nc3ccccc3n3c(C(F)(F)F)nnc23)c1
IC50 [1]: > 10000 nM

Cc1nnc2c(Nc3ccc(NC(=O)OC(C)(C)C)cc3)nc3ccccc3n12
IC50 [1]: 6400 nM
IC50 [2]: > 10000 nM

CC(C)(C)OC(=O)NCc1cccc(Nc2nc3ccccc3n3cnnc23)c1
IC50 [1]: > 10000 nM

Cc1nnc2c(Nc3cccc(NC(=O)OC(C)(C)C)c3)nc3ccccc3n12
IC50 [1]: 120 nM
IC50 [2]: > 10000 nM
